# Data published in article PMC7024744 (Journal of Pesticide Science, 2020).
# Tests used:
# V. mali = assay: fungicidal activity in vitro, mycelium growth rate method; assay type: cell-based; details: Cytospora mali, read-out: Antifungal activity in vitro, inhibition, V. mali
# Procedure, shortened: (§1)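 Mycelium growth rate method. Test compounds were dissolved in acetone as a 100 mg/L stock and tested at 50 mg/L. Boscalid served as positive control and acetone as negative control. Plates were incubated at 25°C. Inhibition (%) was calculated from the average mycelial diameter (mm) with compound versus the negative-control diameter.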
# B. cinerea = assay: as above; assay type: cell-based; details: Botrytis cinerea, read-out: Antifungal activity in vitro, inhibition, B. cinerea
# Procedure, shortened: as §1
# porcine SDH = porcine SDH (Sus scrofa, UniProt A5GZW8+D0VWV4+Q007T0+Q0QF01); assay: SDH enzymatic inhibition assay; assay type: biochemical, swine
# Chain of porcine SDH (Q0QF01 43-664): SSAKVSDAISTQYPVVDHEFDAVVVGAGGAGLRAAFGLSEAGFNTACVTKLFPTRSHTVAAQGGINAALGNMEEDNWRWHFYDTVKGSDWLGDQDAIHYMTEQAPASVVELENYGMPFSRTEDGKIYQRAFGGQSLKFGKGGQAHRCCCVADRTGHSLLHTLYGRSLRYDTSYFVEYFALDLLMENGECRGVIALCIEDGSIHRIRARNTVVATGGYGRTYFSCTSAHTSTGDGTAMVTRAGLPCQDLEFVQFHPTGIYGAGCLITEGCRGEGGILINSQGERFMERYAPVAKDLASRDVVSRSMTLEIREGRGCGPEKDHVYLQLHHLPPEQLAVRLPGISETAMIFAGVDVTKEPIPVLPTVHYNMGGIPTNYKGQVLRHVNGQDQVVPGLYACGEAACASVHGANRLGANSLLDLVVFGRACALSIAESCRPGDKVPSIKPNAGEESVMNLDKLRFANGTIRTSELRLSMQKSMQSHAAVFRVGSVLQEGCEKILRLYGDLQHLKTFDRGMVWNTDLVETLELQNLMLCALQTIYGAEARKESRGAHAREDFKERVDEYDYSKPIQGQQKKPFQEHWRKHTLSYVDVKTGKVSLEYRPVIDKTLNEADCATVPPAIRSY
# Chain of porcine SDH (Q007T0 29-280): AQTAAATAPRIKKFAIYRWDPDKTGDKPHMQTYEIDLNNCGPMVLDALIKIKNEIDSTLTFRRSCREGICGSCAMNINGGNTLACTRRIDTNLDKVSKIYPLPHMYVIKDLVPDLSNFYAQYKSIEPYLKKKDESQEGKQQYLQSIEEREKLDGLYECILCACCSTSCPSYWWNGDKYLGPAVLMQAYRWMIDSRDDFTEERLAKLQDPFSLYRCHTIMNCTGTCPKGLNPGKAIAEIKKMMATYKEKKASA
# Chain of porcine SDH (D0VWV4 30-169): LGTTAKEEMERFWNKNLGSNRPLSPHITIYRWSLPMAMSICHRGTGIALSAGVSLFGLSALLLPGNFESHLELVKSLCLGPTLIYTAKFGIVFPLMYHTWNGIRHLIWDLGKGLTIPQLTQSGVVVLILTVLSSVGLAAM
# Chain of porcine SDH (A5GZW8 37-159): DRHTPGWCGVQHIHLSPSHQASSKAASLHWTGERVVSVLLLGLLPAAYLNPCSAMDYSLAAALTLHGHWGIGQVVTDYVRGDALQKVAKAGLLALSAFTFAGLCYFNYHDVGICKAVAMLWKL
# Procedure, shortened: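 Porcine SDH quantified by double-antibody sandwich ELISA. Plates were coated with purified porcine SDH antibody, then monoclonal antibody and HRP-labelled SDH antibody were added. After washing, TMB substrate was added, followed by acid. OD was read at 450 nm. SDH activity concentration was taken from a standard curve of standard-substance concentration against OD and corrected for sample dilution.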
structure (smiles),measurement,setting,value
O=C(Nc1ccccc1-c1ccc(Cl)cc1)c1cccnc1Cl [Boscalid],inhibition at 50 µg/mL,V. mali,100%
same,inhibition at 50 µg/mL,B. cinerea,100%
same,IC50,porcine SDH,1670 nM
same,inhibition at 0.5 µM,"porcine SDH; read-out: SDH enzymatic inhibition, Inhibition (%) 0.5 µM",21.6%
same,inhibition at 1 µM,"porcine SDH; read-out: SDH enzymatic inhibition, Inhibition (%) 1 µM",43.3%
same,inhibition at 2 µM,"porcine SDH; read-out: SDH enzymatic inhibition, Inhibition (%) 2 µM",53.6%
same,inhibition at 8 µM,"porcine SDH; read-out: SDH enzymatic inhibition, Inhibition (%) 8 µM",81%
